Test results taken from ChEMBL document CHEMBL1125357, “Gonadotropin-releasing hormone antagonists with N omega-triazolylornithine, -lysine, or -p-aminophenylalanine residues at positions 5 and 6” (J Med Chem, 1992).
Values after ≈ are worked out from the molar mass of the structure shown. Values joined by “and” are separate entries in the source; they are usually repeats but may differ in a detail not shown here. Equal entries are not always repeated. Non-standard residues stand in square brackets, D forms with d. Residues, ends and D or L forms follow the SMILES beside them. *: point of attachment. dNva(5-oxo-5-(4-MeOPh)) = COc1ccc(C(=O)CC[C@@H](N)C(=O)O)cc1; d(hArg(Et2)) = CCN=C(NCC)NCCCC[C@@H](N)C(=O)O; hArg(Et2) = CCN=C(NCC)NCCCC[C@H](N)C(=O)O; Triazol3yl(1,2,4-5-NH2) = Nc1nc(*)n[nH]1; dPhe(4-Cl) = N[C@H](Cc1ccc(Cl)cc1)C(=O)O; d2Nal = N[C@H](Cc1ccc2ccccc2c1)C(=O)O; Lys(iPr) = CC(C)NCCCC[C@H](N)C(=O)O; dCit = NC(=O)NCCC[C@@H](N)C(=O)O; d3Pal = N[C@H](Cc1cccnc1)C(=O)O; Nicotinoyl = O=C(c1cccnc1)*

Experiments:
[1] = species: Homo sapiens; assay: In vitro antagonistic potency relative to Ac-delta-3-Pro1-(D)Fpa2-(D)Trp3,6]GnRH; format: functional
Outline: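 Cultured rat pituitary cells. Peptides were scored for inhibition of GnRH-mediated LH secretion, and potency is expressed relative to the standard antagonist [Ac-Δ3-Pro1,DFpa2,DTrp3,6]GnRH (= 1.0).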

[2] = species: Rattus norvegicus; assay: Antiovulatory activity measured in rat; format: functional; design: unit: ug/rat
Outline: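 Corbin–Beattie rat antiovulatory assay. Cycling female rats of 250-300 g were given a single sc injection of peptide at noon on proestrus. Vehicle was saline or 5% DMSO in saline (200 μL), or corn oil where flagged. Result is expressed as dose in μg/rat with the number of rats ovulating over the number treated.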

[3] = species: Rattus norvegicus; assay: The compound was tested in vitro for the histamine release; format: functional; conditions: read-out: ED50 (the source's name)
[4] = Retention time of the compound; format: ADME
Outline: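 Peptide (0.5 mg/mL, 10 μL) was loaded in TEAP pH 7.0/CH3CN (76/24), acidified with H3PO4 where insoluble. Elution used a 30-48% CH3CN gradient over 30 min at 1.5 mL/min. Retention time is reported in minutes.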

| SMILES | EC50 [3] [µg/mL] | RT [4] [min] | Potency [1] | AOA [2] |
| --- | --- | --- | --- | --- |
| CC(=O)N[C@H](Cc1ccc2ccccc2c1)C(=O)N[C@H](Cc1ccc(Cl)cc1)C(=O)N[C@H](Cc1cccnc1)C(=O)N[C@@H](CO)C(=O)N[C@@H](CCCCNc1n[nH]c(N)n1)C(=O)N[C@H](CCCCNc1n[nH]c(N)n1)C(=O)N[C@@H](CC(C)C)C(=O)N[C@@H](CCCCNC(C)C)C(=O)N1CCC[C@H]1C(=O)NCC(N)=O | 66 (≈ 43.1 µM) |  | 0.12 | 1 and 2.5 |
| CC(=O)N[C@H](Cc1ccc2ccccc2c1)C(=O)N[C@H](Cc1ccc(Cl)cc1)C(=O)N[C@H](Cc1cccnc1)C(=O)N[C@@H](CO)C(=O)N[C@@H](CCCN=C(N)N)C(=O)N[C@H](Cc1cccnc1)C(=O)N[C@@H](CC(C)C)C(=O)N[C@@H](CCCN=C(N)N)C(=O)N1CCC[C@H]1C(=O)N[C@H](C)C(N)=O | 2.9 (≈ 2.05 µM) |  | 0.91 | 0.5 and 1 |
| CC(=O)N[C@H](Cc1ccc2ccccc2c1)C(=O)N[C@H](Cc1ccc(Cl)cc1)C(=O)N[C@H](Cc1cccnc1)C(=O)N[C@@H](CO)C(=O)N[C@@H](CCCCNC(=O)c1cccnc1)C(=O)N[C@H](CCCCNC(=O)c1cccnc1)C(=O)N[C@@H](CC(C)C)C(=O)N[C@@H](CCCCNC(C)C)C(=O)N1CCC[C@H]1C(=O)N[C@H](C)C(N)=O (Ac-[d2Nal][dPhe(4-Cl)][d3Pal]SK(Nicotinoyl)[dK](Nicotinoyl)L[Lys(iPr)]P[dA]-NH2) | > 300 |  | 0.66 | 1 and 1.5 |
| CC(=O)N[C@H](Cc1ccc2ccccc2c1)C(=O)N[C@H](Cc1ccc(Cl)cc1)C(=O)N[C@H](Cc1cccnc1)C(=O)N[C@@H](CO)C(=O)N[C@@H](CCCCNc1n[nH]c(N)n1)C(=O)N[C@H](CCCCNc1n[nH]c(N)n1)C(=O)N[C@@H](CC(C)C)C(=O)N[C@@H](CCCCNC(C)C)C(=O)N1CCC[C@H]1C(=O)N[C@H](C)C(N)=O (Ac-[d2Nal][dPhe(4-Cl)][d3Pal]SK(Triazol3yl(1,2,4-5-NH2))[dK](Triazol3yl(1,2,4-5-NH2))L[Lys(iPr)]P[dA]-NH2) | 139 (≈ 90 µM) |  | 0.23 | 2 |
| COc1ccc(C(=O)CC[C@@H](NC(=O)[C@H](CCCN=C(N)N)NC(=O)[C@H](CO)NC(=O)[C@@H](Cc2cccnc2)NC(=O)[C@@H](Cc2ccc(Cl)cc2)NC(=O)[C@@H](Cc2ccc3ccccc3c2)NC(C)=O)C(=O)N[C@@H](CC(C)C)C(=O)N[C@@H](CCCN=C(N)N)C(=O)N2CCC[C@H]2C(=O)N[C@H](C)C(N)=O)cc1 (Ac-[d2Nal][dPhe(4-Cl)][d3Pal]SR[dNva(5-oxo-5-(4-MeOPh))]LRP[dA]-NH2) | 1.8 (≈ 1.21 µM) |  | 1 | 0.5 and 1.5 |

Second part, led by results:

| EC50 [3] [µg/mL] | RT [4] [min] | SMILES | Potency [1] | AOA [2] |
| --- | --- | --- | --- | --- |
|  | 16.3 | CC(=O)N[C@H](Cc1ccc2ccccc2c1)C(=O)N[C@H](Cc1ccc(Cl)cc1)C(=O)N[C@H](Cc1cccnc1)C(=O)N[C@@H](CO)C(=O)N[C@@H](Cc1ccc(O)cc1)C(=O)N[C@H](Cc1cccnc1)C(=O)N[C@@H](CC(C)C)C(=O)N[C@@H](CCCCNC(C)C)C(=O)N1CCC[C@H]1C(=O)N[C@H](C)C(N)=O [listing 1 of 2 here] |  |  |
| 34 (≈ 23.7 µM) |  | CC(=O)N[C@H](Cc1ccc2ccccc2c1)C(=O)N[C@H](Cc1ccc(Cl)cc1)C(=O)N[C@H](Cc1cccnc1)C(=O)N[C@@H](CO)C(=O)N[C@@H](Cc1ccc(O)cc1)C(=O)N[C@H](Cc1cccnc1)C(=O)N[C@@H](CC(C)C)C(=O)N[C@@H](CCCCNC(C)C)C(=O)N1CCC[C@H]1C(=O)N[C@H](C)C(N)=O [listing 2 of 2 here] | 1.3 | 1 and 2.5 |
| 11 (≈ 7 µM) |  | CCN=C(NCC)NCCCC[C@H](NC(=O)[C@H](CC(C)C)NC(=O)[C@@H](CCCCNC(=NCC)NCC)NC(=O)[C@H](Cc1ccc(O)cc1)NC(=O)[C@H](CO)NC(=O)[C@@H](Cc1cccnc1)NC(=O)[C@@H](Cc1ccc(Cl)cc1)NC(=O)[C@@H](Cc1ccc2ccccc2c1)NC(C)=O)C(=O)N1CCC[C@H]1C(=O)N[C@H](C)C(N)=O (Ac-[d2Nal][dPhe(4-Cl)][d3Pal]SY[d(hArg(Et2))]L[hArg(Et2)]P[dA]-NH2) | 2.17 | 2.5 |
|  | 10.1 | CC(=O)N[C@H](Cc1ccc2ccccc2c1)C(=O)N[C@H](Cc1ccc(Cl)cc1)C(=O)N[C@H](Cc1cccnc1)C(=O)N[C@@H](CO)C(=O)N[C@@H](Cc1ccc(O)cc1)C(=O)N[C@H](CCCNC(N)=O)C(=O)N[C@@H](CC(C)C)C(=O)N[C@@H](CCCNC(=N)N)C(=O)N1CCC[C@H]1C(=O)N[C@H](C)C(N)=O (Ac-[d2Nal][dPhe(4-Cl)][d3Pal]SY[dCit]LRP[dA]-NH2) |  |  |
